# Results as given in ChEMBL document CHEMBL1124904, “7-Oxabicyclo[2.2.1]heptyl carboxylic acids as thromboxane A2 antagonists: aza omega-chain analogues” (J Med Chem, 1990).
# What was measured:
# Cavia porcellus [1] = species: Cavia porcellus; test: Evaluated for its potency in guinea pig trachea (GPT) spirals in the presence of increasing concentrations; format: functional
# How it was run: (§1)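 Guinea pig tracheal spirals contracted by U-46,619 in cumulative dose-response curves, repeated with increasing antagonist concentrations; Kb from analysis of the rightward shift.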
# Cavia porcellus [2] = test: Evaluated for the percent inhibition of arachidonate-induced dynamic compliance at 60 min after dosing (0.1 mg/kg iv) in anesthetized guinea pig.; format: functional
# How it was run: (§2)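 Anesthetized guinea pig dosed iv with antagonist at 0.1 mg/kg (some at 1.0 mg/kg). Arachidonic acid 0.5 mg/kg iv given as challenge 3 or 60 min later. Airway resistance, dynamic compliance and blood pressure recorded; percent inhibition of each response.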
# Thromboxane A2 receptor = target: T1, Thromboxane A2 receptor (Homo sapiens, UniProt P21731); test: Binding affinity was determined from the inhibition of [3H]-SQ 29,548 binding to Thromboxane A2 receptor in human platelet membranes.; format: cell membranes
# T1 sequence (P21731 whole entry): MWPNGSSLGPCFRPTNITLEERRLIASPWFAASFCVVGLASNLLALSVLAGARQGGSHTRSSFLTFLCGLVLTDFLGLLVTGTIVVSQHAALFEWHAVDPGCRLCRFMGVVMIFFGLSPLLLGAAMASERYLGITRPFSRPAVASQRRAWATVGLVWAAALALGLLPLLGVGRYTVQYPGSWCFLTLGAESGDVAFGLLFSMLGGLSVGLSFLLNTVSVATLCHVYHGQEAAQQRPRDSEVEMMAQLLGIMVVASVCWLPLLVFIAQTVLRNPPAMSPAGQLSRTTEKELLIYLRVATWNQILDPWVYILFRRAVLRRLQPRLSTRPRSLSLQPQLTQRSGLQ
# How it was run: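 Radioligand binding to human platelet membranes with [5,6-3H2]-SQ 29,548 as tracer; Kd derived from inhibition of specific binding.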
# Homo sapiens [3] = species: Homo sapiens; test: Evaluated for ability to inhibit platelet aggregation of human platelet-rich plasma (PRP) induced by 11.9-epoxymethano-PGH2; format: functional; details: read-out: I50
# How it was run: (§3)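 Human PRP aggregation induced by U-46,619 (11,9-epoxymethano-PGH2, stable PGH2/TxA2 mimic) at 5 or 10 μM; I50 reported. Values are single determinations unless otherwise noted.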
# Rattus norvegicus [4] = species: Rattus norvegicus; test: Evaluated for its potency in rat aorta (RA) strips in the presence of increasing concentrations; format: functional
# How it was run: (§4)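 Rat aortic strips contracted by U-46,619 in cumulative dose-response curves, repeated with increasing antagonist concentrations; Kb from analysis of the rightward shift.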
# Cavia porcellus [5] = test: Evaluated for the percent inhibition of arachidonate-induced hypertension resulting in decreases in blood pressure at 3 min after dosing (0.1 mg/kg iv) in anesthetized guinea pig.; format: functional; how it was run: as §2
# Cavia porcellus [6] = test: Evaluated for the percent inhibition of arachidonate-induced dynamic compliance at 3 min after dosing (0.1 mg/kg iv) in anesthetized guinea pig.; format: functional; how it was run: as §2
# Homo sapiens [7] = species: Homo sapiens; test: Ability to inhibit platelet aggregation of human platelet-rich plasma (PRP) induced by 800 uM of AA-IPA (arachidonic acid); format: functional; details: read-out: I50
# How it was run: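 Human platelet-rich plasma; aggregation triggered by arachidonic acid at 800 μM. Test acids were also checked against ADP (20 μM)-induced aggregation. I50 taken as the concentration inhibiting aggregation.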
# Cavia porcellus [8] = test: Evaluated for the percent inhibition of arachidonate-induced air-way resistance at 60 min after dosing (0.1 mg/kg iv) in anesthetized guinea pig.; format: functional; how it was run: as §2
# Cavia porcellus [9] = test: Evaluated for the percent inhibition of arachidonate-induced hypertension resulting in decreases in blood pressure at 60 min after dosing (0.1 mg/kg iv) in anesthetized guinea pig.; format: functional; how it was run: as §2
# Cavia porcellus [10] = test: Evaluated for the percent inhibition of arachidonate-induced air-way resistance at 3 min after dosing (0.1 mg/kg iv) in anesthetized guinea pig.; format: functional; how it was run: as §2
# Homo sapiens [11] = species: Homo sapiens; test: Evaluated for ability to inhibit platelet aggregation of human platelet-rich plasma (PRP) induced by 11.9-epoxymethano-PGH2.; format: functional; details: read-out: I50; how it was run: as §3
# Cavia porcellus [12] = species: Cavia porcellus; test: Evaluated for its potency in Guinea pig trachea (GPT) spirals in the presence of increasing concentrations; format: functional; how it was run: as §1
# Rattus norvegicus [13] = species: Rattus norvegicus; test: Evaluated for its potency Rat aorta (RA) strips in the presence of increasing concentrations; format: functional; how it was run: as §4
# Homo sapiens [14] = species: Homo sapiens; test: Evaluated for its specificity by inhibition of TXB2 and arachidonic acid (substrate) biosynthesis, enzyme source is human platelets.; format: functional; details: read-out: I50
# How it was run: (§5)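 Microsomal enzyme preparations from human platelet, bovine seminal vesicles or bovine aorta, given arachidonic acid or PGH2 as substrate. Products measured: TxB2, PGE2 or 6-keto-PGF1α. IC50 reported.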
# Bos taurus [15] = species: Bos taurus; test: Evaluated for its specificity by inhibition of 6-keto-PGF1-alpha and arachidonic acid (substrate) biosynthesis, enzyme source is Bovine Aorta; format: functional; how it was run: as §5
# Homo sapiens [16] = species: Homo sapiens; test: Evaluated for its specificity to inhibit the aggregation of human platelets induced by Epinephrine(2 degree phase) at concentration of 10 uM; format: functional; details: read-out: I50
# How it was run: (§6)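 Human platelet aggregation with agonist ADP 20 μM, collagen 10 or 20 μg/mL, or epinephrine 10 μM (primary and secondary phases scored separately); I50 reported.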
# Homo sapiens [17] = species: Homo sapiens; test: Evaluated for its specificity to inhibit the aggregation of human platelets induced by Collagen at concentration of 20 ug/mL; format: functional; details: read-out: I50; how it was run: as §6
# Homo sapiens [18] = species: Homo sapiens; test: Evaluated for its specificity to inhibit the aggregation of human platelets induced by Collagen at concentration of 10 ug/mL; format: functional; details: read-out: I50; how it was run: as §6
# Homo sapiens [19] = species: Homo sapiens; test: Evaluated for its specificity to inhibit the aggregation of human platelets induced by U-46,619 at concentration of 5 uM; format: functional; details: read-out: I50; how it was run: as §3
# Homo sapiens [20] = species: Homo sapiens; test: Evaluated for its specificity to inhibit the aggregation of human platelets induced by ADP at concentration of 20 uM; format: functional; details: read-out: I50; how it was run: as §6
# Homo sapiens [21] = species: Homo sapiens; test: Evaluated for its specificity by inhibition of TXB2 and PGH-2 (substrate) biosynthesis, enzyme source is human platelets.; format: functional; how it was run: as §5
# Homo sapiens [22] = species: Homo sapiens; test: Evaluated for its specificity by inhibition of PGE-2 and PGH-2 (substrate) biosynthesis, enzyme source is human platelets.; format: functional; how it was run: as §5
# Homo sapiens [23] = species: Homo sapiens; test: Evaluated for its specificity by inhibition of PGE-2 and arachidonic acid (substrate) biosynthesis, enzyme source is human platelets.; format: functional; how it was run: as §5
# Bos taurus [24] = species: Bos taurus; test: Evaluated for its specificity by inhibition of 6-keto-PGF1-alpha and PGH-2 (substrate) biosynthesis, enzyme source is Bovine Aorta; format: functional; how it was run: as §5
# Bos taurus [25] = species: Bos taurus; test: Evaluated for its specificity by inhibition of PGE-2 and arachidonic acid (substrate) biosynthesis, enzyme source is Bovine seminal Vesicles; format: functional; how it was run: as §5
# Homo sapiens [26] = species: Homo sapiens; test: Evaluated for its specificity to inhibit the aggregation of human platelets induced by U-46,619 at concentration of 10 uM; format: functional; details: read-out: I50; how it was run: as §3
# Homo sapiens [27] = species: Homo sapiens; test: Evaluated for its specificity to inhibit the aggregation of human platelets induced by Epinephrine(1 degree phase) at concentration of 10 uM; format: functional; details: read-out: I50; how it was run: as §6
Structure (SMILES),Kb (Cavia porcellus [1]) [nM],Inhibition (Cavia porcellus [2]) [%],Kd (Thromboxane A2 receptor) [nM],IC50 (Homo sapiens [3]) [nM],Kb (Rattus norvegicus [4]) [nM],Inhibition (Cavia porcellus [5]) [%],Inhibition (Cavia porcellus [6]) [%],"IC50 (Homo sapiens [7]; Homo sapiens, Plasma) [nM]",Inhibition (Cavia porcellus [8]) [%],Inhibition (Cavia porcellus [9]) [%],Inhibition (Cavia porcellus [10]) [%],"IC50 (Homo sapiens [11]; Homo sapiens, Plasma) [nM]","Kb (Cavia porcellus [12]; Cavia porcellus, Trachea) [nM]",also measured
O=C(O)CCC/C=C/CC1C2CCC(O2)C1CNC(=O)CNC(=O)CCCC1CCCCC1 (stereo not drawn),0.07,59,1.1,120,0.9,289,97,45,84,289,99,,,
CCCCCC/C(S)=N/C/C(S)=N/CC1C2CC[C@@H](O2)C1C/C=C/CCCC(=O)O (stereo partly drawn),,,26.4,,,,,970,,,,9600,,
O=C(O)CCC/C=C/CC1C2CCC(O2)C1CNC(=O)CNC(=O)CCCCC1CCCCC1 (stereo not drawn),0.07,,2.6,1950,2.5,,,160,,,,,,
O=C(O)CCC/C=C/CC1C2CCC(O2)C1CNC(=O)CNC(=O)CSc1ccccc1 (stereo not drawn),2.4,42,41.4,110,1.8,287,92,21,53,235,98,,,
CCCCCC/C(S)=N/CC(=O)NCC1C2CCC(O2)C1C/C=C/CCCC(=O)O (stereo not drawn),,56,12.4,,,178,94,40,51,158,97,230,4.4,"Kb (Rattus norvegicus [13]; Rattus norvegicus, Aorta): 1.1 nM"
CCCCCCCCC(=O)NCC(=O)NCC1C2CCC(O2)C1C/C=C/CCCC(=O)O (stereo not drawn),,39,8.3,,,252,98,220,31,138,99,1100,1.4,"Kb (Rattus norvegicus [13]; Rattus norvegicus, Aorta): 7.1 nM"
CC(C)(C)c1ccc(SCC(=O)NCC(=O)NCC2C3CCC(O3)C2C/C=C/CCCC(=O)O)cc1 (stereo not drawn),0.1,26,4.2,150,1.8,191,95,15,43,184,98,,,
"CCCCCCCC(=O)NCC(=O)NCC1C2CCC(O2)C1C/C=C/CCCC(=O)O (single isomer, unassigned; (-))",,22,49.6,,,195,86,180,23,90,96,240,3,IC50 (Homo sapiens [14]): > 1 mM; IC50 (Bos taurus [15]): > 1 mM; IC50 (Homo sapiens [16]): 40 nM; IC50 (Homo sapiens [17]): 560 nM; IC50 (Homo sapiens [18]): 190 nM; IC50 (Homo sapiens [19]): 220 nM; IC50 (Homo sapiens [20]): > 1 mM; IC50 (Homo sapiens [21]): > 1 mM; Kb (Rattus norvegicus [13]): 8.8 nM; IC50 (Homo sapiens [22]): > 1 mM; IC50 (Homo sapiens [23]): > 1 mM; IC50 (Bos taurus [24]): > 1 mM; IC50 (Bos taurus [25]): > 1 mM; IC50 (Homo sapiens [26]): 240 nM; IC50 (Homo sapiens [27]): > 1 mM
CCCCCCCC(=O)NCC(=O)NCC1C2CCC(O2)C1C/C=C/CCCC(=O)O (stereo in doubt; 51),,74,17.5,,,,98,,79,130,97,,,Kb (Cavia porcellus [12]): 2 nM; IC50 (Homo sapiens [11]): 430 nM; IC50 (Homo sapiens [7]): 220 nM; Kb (Rattus norvegicus [13]): 3.4 nM
